Laboratory results reported in ChEMBL document CHEMBL4513216, “Probing the Open Global Health Chemical Diversity Library for Multistage-Active Starting Points for Next-Generation Antimalarials” (ACS Infect Dis, 2020).

Assay: Toxicity liver stage against HepG2, at 10uM
Assay type: cell-based
Set-up: test concentration 10 uM, cell line HepG2-A16-CD81EGFP
Details: human, HepG2-A16-CD81EGFP cells; read-out: INHIBITION
Procedure, shortened: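 Uninfected HepG2-A16-CD81EGFP cells, 3 × 10^3 per well, 1536-well, plated on prespotted compound at 10 μM final, parasite-free screening media added to match infected plates; puromycin 10 μM positive, DMSO 0.5% negative; run in parallel with 48 h PbLuc assay at 37 °C, 5% CO2; viability by CellTiter-Glo luminescence, normalized to controls.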

First: CC(C)(C)NC(=O)CCn1ncc2c(Cl)cccc21
Second: CN(CC(C)(C)C)c1ccc(C(=O)NCCCc2ccccn2)cn1
The cytotoxicity at 10 µM of the first is higher: 7.25% for the first, -49.1% for the second.

Going from `O=C(Cc1ccccc1F)N1CCN(C(=O)c2ccoc2)CC1` to `Cc1ccnn1CC(=O)N1CCCN(C2Cc3ccccc3C2)CC1`, the cytotoxicity at 10 µM falls from 1.16% to -120%.

Going from `OC(CNCCn1cccn1)c1cccc(Br)c1` (stereo not drawn) to `COCCC(=O)Nc1nccn1Cc1ccc(Br)cc1`, the cytotoxicity at 10 µM falls from -5.98% to -47.2%.

Going from `CC1(C2CCN(CC(N)=O)CC2)CN(Cc2ccccc2)C(=O)CO1` (stereo not drawn) to `O=C1CCCN1Cc1ncn2c1CN(C(=O)Cc1ccccc1)CCC2`, the cytotoxicity at 10 µM rises from -19.9% to 6.49%.

First: Cc1nc(C)n(CC2CN(Cc3cc(C#N)ccc3F)CCO2)n1 (stereo not drawn)
Second: Cc1nc(C)n(CC2CCCN(CCOc3cccc(C#N)c3)C2)n1 (stereo not drawn)
The cytotoxicity at 10 µM of the first is higher: -1.56% for the first, -6.53% for the second.

Going from `CNC(=O)c1cn[nH]c1C1(C)CCCN(Cc2ccccn2)C1` (stereo not drawn) to `CNc1nccc(C2CCCCN2Cc2cnn3cccnc23)n1` (stereo not drawn), the cytotoxicity at 10 µM rises from -10.5% to 0.247%.

Going from `O=C(C[C@@H]1COC[C@H]2CN(Cc3ccc(F)cc3)C[C@@H]12)N1CCOCC1` to `O=C(c1ccco1)N1CC[C@@H](N2CCOCC2)[C@@H]1Cc1ccccc1`, the cytotoxicity at 10 µM falls from 7.75% to -77%.

First: Nc1ncc(-c2ccc(C(F)(F)F)cc2)c(C2CCCNC2)n1 (stereo not drawn)
Second: O=C(NCCCNc1ccc(C(F)(F)F)cn1)c1ccc2c(c1)OCO2
The cytotoxicity at 10 µM of the first is higher: 27.1% for the first, -8.51% for the second.

Compared with `O=C(C1CCCC1)N1CC(c2nc(Cc3ccccc3)no2)C1`, `CCOCC(=O)N1CCC(c2nc(-c3cccnn3)no2)CC1` is lower in cytotoxicity at 10 µM: 4.84% for the first, -3.3% for the second.

Compared with `CCc1nccn1C1CCCN(C(=O)c2ccn(C)c(=O)c2)C1` (stereo not drawn), `CCc1ccc(CC(=O)N2CCN(c3nccn3C)CC2)cc1` is lower in cytotoxicity at 10 µM: 17% for the first, -0.647% for the second.

Compared with `CC(C)C(C(N)=O)c1cccc(Cl)c1` (stereo not drawn), `CC(C)[C@H](N)C(=O)N1CCSc2ccccc2C1` is lower in cytotoxicity at 10 µM: 3.82% for the first, -5.53% for the second.

Going from `CCc1cc(N2CCC(N[C@@H]3CS(=O)(=O)C[C@H]3O)CC2)nc(N(C)C)n1` to `CC(=O)N1CCC1c1cc(N2CC(O)C2)nc(C)n1` (stereo not drawn), the cytotoxicity at 10 µM rises from -0.157% to 5.76%.

First: Cc1cc(N2CCOC(CN)C2)nc(-c2ccccc2)n1 (stereo not drawn)
Second: NC1CCCc2nc(-c3ccccc3)ncc21 (stereo not drawn)
The cytotoxicity at 10 µM of the first is lower: -3.26% for the first, 4.93% for the second.

First: COCCNC(=O)c1ccc2c(=O)n3c(nc2c1)CCCCC3
Second: CC(=O)N1CCCC(C(=O)NCCOc2cc(C)cc(C)c2)C1 (stereo not drawn)
The cytotoxicity at 10 µM of the first is higher: 5.53% for the first, -3.43% for the second.

Going from `Cn1ccnc1-c1noc(NCc2ccc(Br)cc2)n1` to `Cc1ncc(-c2ccnc(NCCc3ccc(F)cc3)n2)c(=O)[nH]1`, the cytotoxicity at 10 µM falls from -4.32% to -7.3%.

First: CN(CCCNC(=O)C1CCc2cn[nH]c2C1)c1ccc(F)cc1 (stereo not drawn)
Second: CC(=O)NCCCNCc1ccc(Cl)c2cccnc12
The cytotoxicity at 10 µM of the first is higher: 14.2% for the first, -3.17% for the second.

First: Clc1ccc(CN2CCOC[C@H](Oc3cccnc3)C2)cc1
Second: Cc1noc2nc(C3CCCN(Cc4cccnc4)C3)cc(C(F)F)c12 (stereo not drawn)
The cytotoxicity at 10 µM of the first is higher: 6.12% for the first, -30.3% for the second.

First: COc1cc(N2CCOC(c3ccc(F)cc3)C2)ncn1 (stereo not drawn)
Second: COc1ccc(CNC(C)c2cnc3cc(C)nn3c2C)cc1 (stereo not drawn)
The cytotoxicity at 10 µM of the first is higher: 15.3% for the first, -4.86% for the second.

Compared with `CC(C)NC(=O)N1CCC(c2nccn2C(C)C)CC1`, `O=C(NC1CC1)N1CCc2ccc(=O)n(CCN3CCCC3)c2CC1` is higher in cytotoxicity at 10 µM: -6.77% for the first, -0.603% for the second.

Compared with `CCc1nc(CN2CCCN(C(=O)CC(F)(F)F)CC2)cs1`, `Cn1cc(-c2csc(CN3CCOCC3)n2)cn1` is higher in cytotoxicity at 10 µM: -18.9% for the first, -11.4% for the second.

First: CN1CC(C(=O)NCc2ccnc(-n3cccn3)c2)CC1=O (stereo not drawn)
Second: O=C(NCc1ccc(-n2cncn2)nc1)c1cnccn1
The cytotoxicity at 10 µM of the first is higher: -0.867% for the first, -5.18% for the second.

Compared with `Cc1ccc(N2CCC(C(=O)O)(n3ccc(C(C)C)n3)CC2)nn1`, `Cc1nn(CC(=O)N2CCCN(c3cccnn3)CC2)c(C)c1Cl` is higher in cytotoxicity at 10 µM: -3.64% for the first, -1.2% for the second.

Compared with `CC(CS(C)(=O)=O)N(C(=O)CCc1ccc(Cl)s1)C1CC1` (stereo not drawn), `CC(C)c1noc(CCCC(=O)Nc2cccc(F)c2)n1` is higher in cytotoxicity at 10 µM: 1.92% for the first, 7.01% for the second.

Compared with `O=C(C1CCCS1)N1CCOc2cccc(F)c21` (stereo not drawn), `O=C(C1CC12CCC2)N1CCC(n2cc(-c3ccsc3)nn2)CC1` (stereo not drawn) is higher in cytotoxicity at 10 µM: -6.54% for the first, 5.85% for the second.

First: COc1ccccc1N1CCC(N2CCOCC(CO)C2)CC1 (stereo not drawn)
Second: COc1ccccc1OC1CCN(C(=O)c2c[nH]c(=O)[nH]c2=O)CC1
The cytotoxicity at 10 µM of the first is lower: -6.85% for the first, 8.45% for the second.

First: c1ccc(SCCN2CCN(CCn3cncn3)CC2)cc1
Second: Clc1snnc1CN1CCCCC1Cn1cncn1 (stereo not drawn)
The cytotoxicity at 10 µM of the first is lower: -2.88% for the first, -0.575% for the second.

First: CC(C)(C)CC(=O)NCC(=O)Nc1ccn(Cc2ccncc2)n1
Second: COCCn1ccc(=O)c(OCC(=O)Nc2cccc(C(C)=O)c2)c1C
The cytotoxicity at 10 µM of the first is higher: 13.2% for the first, 4.31% for the second.

Going from `CCO[C@@H]1CC[C@H]2[C@H]1OCCN2C(=O)CC1=CCCCC1` to `Cc1ccc(CN2CC[C@H]3OCC[C@@H](C(=O)NC4CC4)[C@@H]3C2)o1`, the cytotoxicity at 10 µM rises from 2.91% to 5.81%.

Going from `O=C(Cc1ccsc1)N1CCC(n2nc(-c3ccco3)ccc2=O)CC1` to `CN(Cc1ccsc1)C(=O)c1nc(N2CCCCC2)ncc1Cl`, the cytotoxicity at 10 µM falls from -8.98% to -27.4%.

Compared with `CCOc1ccc(CNC(C)c2c(C)nn(C)c2C)cc1` (stereo not drawn), `CCOC(=O)c1n[nH]cc1-c1cncn1CCn1nc(C)c(C)c1C` is lower in cytotoxicity at 10 µM: -0.00326% for the first, -35.3% for the second.

Compared with `c1cc(CN2CCc3ncc(CN4CCCCC4)n3CC2)cs1`, `CN1CCN(c2ncnc3c2CCN(Cc2nccn2C)CC3)CC1` is lower in cytotoxicity at 10 µM: -5.21% for the first, -130% for the second.

Compared with `COCCCN1C(=O)CC[C@H]2CN(Cc3ccc4occc4c3)CC[C@H]21`, `CNCCN1C(=O)CC[C@H]2CN(c3ncc(F)cn3)CC[C@H]21` is lower in cytotoxicity at 10 µM: 8.98% for the first, 1.68% for the second.

Going from `Cc1cc(NCCCOC(C)C)c2nncn2n1` to `CCn1cc(CNC(=O)C(C)C)cn1`, the cytotoxicity at 10 µM rises from 6.17% to 7.74%.

Compared with `CCN(Cc1cccc2c1OCO2)C(=O)NCCOC`, `CNC(=O)NCCc1csc2ccccc12` is higher in cytotoxicity at 10 µM: 1.45% for the first, 2.22% for the second.

Compared with `CN(C)C(=O)N1CCC2(C1)CN(c1cccnc1)C(=O)CN2C` (stereo not drawn), `Cc1cnccc1CN1CCN(C)C2(CCC(=O)N(CC3CC3)CC2)C1` (stereo not drawn) is lower in cytotoxicity at 10 µM: 6.96% for the first, -3.51% for the second.

Compared with `CCN(CC)c1ccc(-c2nc(-c3cccc(OC)c3OC)no2)cn1`, `CC(C)c1nc(C(=O)N(C)c2ccc(Br)cn2)cs1` is lower in cytotoxicity at 10 µM: 20% for the first, 7.84% for the second.

First: O=C(Cn1cc(-n2cccc2)cn1)NCC(F)(F)F
Second: N#Cc1ccc(NCCC2CCN(CC(F)(F)F)CC2)nc1
The cytotoxicity at 10 µM of the first is higher: 16% for the first, 5.92% for the second.

Compared with `Cc1ccccc1NC(=O)NCC(C)(O)c1cccs1` (stereo not drawn), `O=C(Nc1ccc(S(=O)(=O)Nc2ccccc2)cc1)N1CCCC1` is higher in cytotoxicity at 10 µM: 8.5% for the first, 10.9% for the second.

Compared with `CCS(=O)(=O)N1CCCC2(CCCN2C(=O)c2cn(C)cn2)C1` (stereo not drawn), `O=C1N(Cc2ccc(F)c(F)c2)CCCC12CCN(C1CCCCC1)C2` (stereo not drawn) is lower in cytotoxicity at 10 µM: 8.16% for the first, -0.268% for the second.

First: CN(C)c1ncccc1CNS(=O)(=O)c1ccc(C(N)=O)cc1
Second: CC(C)c1[nH]c2ncccc2c1CN1CCN(S(=O)(=O)N(C)C)CC1
The cytotoxicity at 10 µM of the first is lower: -4.08% for the first, 3.33% for the second.

Compared with `CN(C)Cc1nc2c(o1)CN(S(=O)(=O)c1cccs1)C2`, `c1csc(-c2noc(CC3CCCO3)n2)c1` (stereo not drawn) is higher in cytotoxicity at 10 µM: -112% for the first, -3.37% for the second.

`CS(=O)(=O)NCC1CCCCN1Cc1cccc(C#N)c1` (stereo not drawn) gave a cytotoxicity at 10 µM of 0.528%.
